Screening results (PubChem)
AF4-AF9 inh – blocks AF4 peptide binding to human AF9; P42568; AlphaScreen, biotin-AF4 peptide binding to FLAG-AF9; inhibition, % at 10 µM; 350,000 tested, 0.47% active; AID 651704;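 active means every replicate reaching a set inhibition limit, whatever the replicate mean, cut at about 25% in these data; inconclusive means mean inhibition reaches that limit but some replicates miss it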;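 further: 0% = plate neutral control median and 100% = total signal loss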
DENV2 CPE – DENV2-induced cell death inhibition | DENV2-infected cells, cytopathic effect rescue, plate reader | CPE inhibition, % at 9.99 µM | 350,000 tested, 1.7% active | AID 651640; in the data active means CPE inhibition above about 20%, passing the limit was not always enough; inconclusive means no clear call, values can overlap the other calls; tested in BHK-21 cells;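 further: 0% = median of neutral control wells and 100% = median of positive control wells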
S100A4 MyoIIA – blocks human S100A4 binding to myosin IIA peptide. S100A4/TAMRA-MyoIIA peptide fluorescence polarization. inhibition, % at 10.7 µM. P26447. 360,000 tested, 0.14% active;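 active means mean inhibition of at least 70% across replicates, with every replicate also reaching that level; inconclusive means mean inhibition reaches 70% but some replicates fall short; inactive means mean inhibition below 70%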
Target sequence (P26447 whole entry, looked up): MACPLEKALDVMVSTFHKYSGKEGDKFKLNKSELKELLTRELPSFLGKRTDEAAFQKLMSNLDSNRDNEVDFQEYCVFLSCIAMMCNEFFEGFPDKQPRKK
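incubation = readout 5 min after mixing, signal stable up to 60 min | system = S100A4 monomer protein | buffer or medium = HEPES pH 7.2 with CaCl2, KCl, NaCl, DTT, Triton | benchmarks = neutral control DMSO, positive control TFP | also added = fluorescent myosin IIA peptide, 5 nM | compound dosing = one concentration per compound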
CaV13 FRET inh – Primary screen for inhibitors of IQ motif and Ca2+-dependent inactivation inhibitor domain binding in CACNA1D, Förster resonance energy transfer in living cells, … | HEK cells, CFP/YFP FRET ICDI-IQ, plate reader, 10 min; percent FRET-ratio fall versus neutral wells | inhibition, % at 12.3 µM | 340,000 tested, 0.098% active | AID 743397;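 active means mean replicate inhibition of at least 30% and at least 1% of replicates passing that level; inconclusive means only one of the two criteria is met; inactive means neither criterion is met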;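 further: 0% = median of the neutral control wells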
SIRT5 block – inhibitors of human sirtuin-5 desuccinylase | Purified SirT5, succinyl-peptide AMC, trypsin-coupled fluorescence | inhibition, % at 15 µM | 330,000 tested, 1.1% active | Q9NXA8; in the data active means inhibition above about 15%; inconclusive means no clear call, values can overlap the other calls
Target sequence (Q9NXA8 whole entry, looked up): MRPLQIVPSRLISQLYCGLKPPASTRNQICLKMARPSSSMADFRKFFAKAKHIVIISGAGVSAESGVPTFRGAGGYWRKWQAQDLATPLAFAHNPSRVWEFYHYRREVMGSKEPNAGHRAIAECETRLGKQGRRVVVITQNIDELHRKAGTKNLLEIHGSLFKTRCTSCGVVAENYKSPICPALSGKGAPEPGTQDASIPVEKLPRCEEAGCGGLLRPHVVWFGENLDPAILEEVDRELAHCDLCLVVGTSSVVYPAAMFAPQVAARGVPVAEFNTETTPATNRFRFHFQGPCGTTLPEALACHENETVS
Active calls of the source: *; ? = inconclusive; . = no result shown. A selection: hits, their analogues and other compounds. The true share with any hit is near 2.7%.

SMILES	AF4-AF9 inh	DENV2 CPE	S100A4 MyoIIA	CaV13 FRET inh	SIRT5 block
COc1ccc(Nc2ccc(OC)cc2)cc1	81*	0	8	14	-5
CCN(CC(=O)Nc1c(F)cccc1F)C(=O)C1CCN(C(=O)c2ccc(F)cc2)CC1	-9	-2	0	-6	-3
CCOc1cc(CNc2cccc3[nH]c(C)nc23)ccc1OC	30*	1	19	-13	-6
C#CCOCCOCCOCCNc1nc(N2CCN(C(=O)[C@H]([C@@H](C)CC)n3cc(CCCN=C(N)N)nn3)CC2)nc(N2CCN(C(=O)[C@H](CCCCN)n3cc(CCC(=O)O)nn3)CC2)n1	8	-11	2	-9	-5
COCC(=O)Nc1ccc2c(c1)[C@H]1C[C@@H](CC(=O)O)O[C@@H](CO)[C@H]1O2	-2	43*	-6	.	-3
Cc1c(NC(=O)CN2CCN(c3ccc(O)cc3)CC2)c(=O)n(-c2ccccc2)n1C	-3	-4	-2	-3	1
CCC(=O)Nc1nc(C)c(-c2csc(Nc3cccc(C(=O)O)c3)n2)s1	-1	0	-5	-5	2
CCC(=O)Nc1ccc2c(c1)OC[C@H](C)N(Cc1ccccc1C(=O)O)C[C@@H](C)[C@H](OC)CN(C)C2=O	-3	-2	-1	.	4
O=C(OCc1cn([C@H]2C[C@H](c3ccccc3)N(CC3CCCCC3)C[C@@H]2O)nn1)c1ccccc1	-2	-4	0	-6	-1
Cc1ccc(-c2cc(C(=O)N3CCCc4ccccc43)no2)cc1	0	-5	-3	-5	0
Cc1ccc(C)c(C(Nc2ccccc2)c2ccc3ccc(C)nc3c2O)c1 (configuration not stated)	.	23*	-6	-8	-3
O=C(CC1CC1)N1CC2(C1)[C@H](c1ccccc1)[C@H](CO)N2Cc1ccccn1	-3	23*	-19	.	-4
CCCNC(=O)[C@@H]1[C@@H](CO)[C@@H]2Cn3c(ccc(-c4ccc(OC)cc4)c3=O)[C@@H]2N1CCC	-2	-2	2	.	-14
O=C(C[C@H]1CC[C@H]2[C@@H](COC[C@@H](O)CN2Cc2ccccc2F)O1)N1CCc2ccccc2C1	-1	-8	3	.	-2
CNC[C@H]1OCCCC[C@@H](C)Oc2ccc(NS(=O)(=O)c3ccc(C)cc3)cc2C(=O)N([C@H](C)CO)C[C@@H]1C	4	30*	-6	.	-1
CC=Cc1ccc2n(c1=O)C[C@H]1[C@H](CO)[C@@H](C(=O)NCC(F)(F)F)[C@@H]2N1C(=O)C1CC1 (mixture of isomers)	-3	59*	-5	.	-15
Cc1ccc(S(=O)(=O)Nc2ccccc2F)cc1C(=O)OC(C)C(=O)N1CCOCC1 (configuration not stated)	11	1	75*	-15	-6
O=C(C[C@H]1CC[C@H]2[C@@H](COC[C@H](O)CN2S(=O)(=O)c2ccc(F)cc2)O1)NCC1CCCCC1	28*	?	-12	.	2
C#CCOCCOCCOCCNc1nc(N2CCN(C(=O)Cn3cc(CCO)nn3)CC2)nc(N2CCN(C(=O)[C@H]([C@@H](C)O)n3cc(CCCCN)nn3)CC2)n1	-2	21*	-2	-7	.
Cc1ccccc1N=C1Nc2ccccc2N[C@]12C[C@H]1CCC(=O)N3CC[C@@H](C2)[C@@H]13	-11	148*	4	-10	-4
CO[C@@H]1CN(C)C(=O)c2ccc(NC(C)=O)cc2OC[C@H](C)N(C(=O)Cc2ccccn2)C[C@H]1C	1	3	3	.	16*
O=C(CCN1CCOCC1)N/N=C/c1cc([N+](=O)[O-])ccc1OC(F)F	-1	22*	-5	-6	2
CC(C)CC#Cc1cnc2c(c1)C(=O)N([C@@H](C)CO)C[C@@H](C)[C@@H](CN(C)C(=O)CCN1CCCCC1)O2	0	15	7	.	-4
Cc1cc(Br)c(NC(=O)COC(=O)CC2CC3CCC2C3)c(Br)c1 (configuration not stated)	1	0	4	-5	19*
COc1ccc(-c2csc3nc[nH]c(=O)c23)cc1	-5	1	18	-2	23*
SMILES	AF4-AF9 inh	DENV2 CPE	S100A4 MyoIIA	CaV13 FRET inh	SIRT5 block
Cc1ccccc1S(=O)(=O)N1C[C@@H](O)COC[C@H]2O[C@H](CC(=O)N3CCOCC3)CC[C@@H]21	-1	-1	-7	.	-1
COc1ccc(S(=O)(=O)N(C)C[C@@H]2OCCCC[C@@H](C)Oc3ccc(NC(=O)CCCN(C)C)cc3C(=O)N([C@H](C)CO)C[C@@H]2C)cc1	-2	-6	-5	.	-4
O=C(Nc1cccc(Cl)c1)N[C@@H]1CC[C@@H](CCNC(=O)C2CCC2)O[C@@H]1CO	-4	5	0	.	0
C[C@@H]1CCCCO[C@@H](CN(C)S(=O)(=O)c2ccccc2)[C@H](C)CN([C@@H](C)CO)C(=O)c2cc(NS(=O)(=O)c3ccc(F)cc3)ccc2O1	-11	4	-7	.	4
O=S(=O)(c1ccccc1)N1CC2(C1)[C@H](c1ccccc1)[C@@H](CO)N2CC1CCOCC1	1	36*	-6	.	-2
C[C@@H]1CCCCO[C@@H](CN(C)Cc2ccc(Cl)c(Cl)c2)[C@@H](C)CN([C@H](C)CO)C(=O)c2cc(NS(=O)(=O)c3ccc(Cl)cc3)ccc2O1	-3	79*	-72	.	2
O=C(c1cnccn1)N1CC[C@@H]2[C@H]1c1cc(-c3cccc(F)c3)ccc1N[C@@H]2CO	4	16	2	.	2
Nc1ccc(C(CC(=O)O)n2cccc2)cc1 (configuration not stated)	-14	-3	-9	-4	21*
C[C@@H]1CN([C@@H](C)CO)C(=O)Cc2cc(NS(=O)(=O)c3ccccc3)ccc2O[C@H]1CN(C)Cc1ccc(-c2ccccc2)cc1	0	?	4	.	2
C[C@H](CO)N1C[C@H](C)[C@H](CN(C)C)Oc2cc(C#C[C@@H](C)O)ccc2S1(=O)=O	-5	-3	-18	.	-4
CC(C)C1C(=O)N(Cc2cn(Cc3ccco3)nn2)CCS(=O)(=O)N1Cc1ccc(-c2ccccc2)cc1 (configuration not stated)	2	9	-3	-3	-2
Fc1ccc(-c2nc3ccc(Cl)cn3c2Cc2cccc(F)c2)cc1	-3	-3	0	-4	19*
O=C(C[C@@H]1CC[C@H]2[C@@H](COC[C@@H](O)CN2Cc2cccc(C(F)(F)F)c2)O1)NCCc1ccccc1	-10	26*	5	.	0
